Reference: ChEMBL document CHEMBL1126014, “New conformationally restricted 99mTc N2S2 complexes as myocardial perfusion imaging agents” (J Med Chem, 1992)

Legend:
Rattus norvegicus [1] = assay: Biodistribution of the radiolabeled compound (2-5 uCi) in rat lung 65 mins after i.v. administration; format: ADME, organism-based; conditions: in vivo, iv
Procedure, shortened: (§1)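 Rats given the 99mTc complex iv. At set times, blood was drawn by cardiac puncture and the animals were killed at once by cardiectomy. Organs were excised, weighed and gamma-counted. Percent dose per organ was found by comparing tissue radioactivity with suitable dilutions of the injected dose.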

Rattus norvegicus [2] = assay: Biodistribution of the radiolabeled compound (2-5 uCi) in rat blood 15 mins after i.v. administration; format: ADME, organism-based; conditions: in vivo, iv, 0.25 h; procedure, shortened: as §1
Rattus norvegicus [3] = assay: Biodistribution of the radiolabeled compound (2-5 uCi) in rat spleen 65 mins after i.v. administration; format: ADME, organism-based; conditions: in vivo, iv; procedure, shortened: as §1
Rattus norvegicus [4] = assay: Biodistribution of the radiolabeled compound (2-5 uCi) in rat heart 2 mins after i.v. administration; format: ADME, organism-based; conditions: in vivo, iv; procedure, shortened: as §1
Rattus norvegicus [5] = assay: Biodistribution of the radiolabeled compound (2-5 uCi) in rat liver 15 mins after i.v. administration; format: ADME, organism-based; conditions: in vivo, iv, 0.25 h; procedure, shortened: as §1
Rattus norvegicus [6] = assay: Biodistribution of the radiolabeled compound (2-5 uCi) in rat kidney 15 mins after i.v. administration; format: ADME, organism-based; conditions: in vivo, iv, 0.25 h; procedure, shortened: as §1
Rattus norvegicus [7] = assay: Biodistribution of the radiolabeled compound (2-5 uCi) in rat blood 2 mins after i.v. administration; format: ADME, organism-based; conditions: in vivo, iv; procedure, shortened: as §1
[8] = Partition coefficient in buffer containing 0.1 M NH4PF6; format: ADME; conditions: octanol/water
Procedure, shortened: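 The 99mTc complex was mixed with 3 g each of 1-octanol and 50 mM phosphate buffer pH 7.4 containing 0.1 M NH4PF6. Tubes were vortexed three times for 1 min at room temperature and centrifuged 5 min. Weighed samples of each layer were gamma-counted. PC = counts per gram in octanol / counts per gram in aqueous.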

Rattus norvegicus [9] = assay: Heart/blood ratio of the radiolabeled compound (2-5 uCi) in rat 15 mins after i.v. administration; conditions: in vivo, iv, 0.25 h
Rattus norvegicus [10] = assay: Biodistribution of the radiolabeled compound (2-5 uCi) in rat liver 2 mins after i.v. administration; format: ADME, organism-based; conditions: in vivo, iv; procedure, shortened: as §1
Rattus norvegicus [11] = assay: Biodistribution of the radiolabeled compound (2-5 uCi) in rat heart 15 mins after i.v. administration; format: ADME, organism-based; conditions: in vivo, iv, 0.25 h; procedure, shortened: as §1
Rattus norvegicus [12] = assay: Heart by blood ratio of the radiolabeled compound (2-5 uCi) in rat 65 mins after i.v. administration; conditions: in vivo, iv
Rattus norvegicus [13] = assay: Biodistribution of the radiolabeled compound (2-5 uCi) in rat lung 2 mins after i.v. administration; format: ADME, organism-based; conditions: in vivo, iv; procedure, shortened: as §1
Rattus norvegicus [14] = assay: Biodistribution of the radiolabeled compound (2-5 uCi) in rat brain 2 mins after i.v. administration; format: ADME, organism-based; conditions: in vivo, iv; procedure, shortened: as §1
Rattus norvegicus [15] = assay: Biodistribution of the radiolabeled compound (2-5 uCi) in rat kidney 2 mins after i.v. administration; format: ADME, organism-based; conditions: in vivo, iv; procedure, shortened: as §1
Rattus norvegicus [16] = assay: Biodistribution of the radiolabeled compound (2-5 uCi) in rat spleen 2 mins after i.v. administration; format: ADME, organism-based; conditions: in vivo, iv; procedure, shortened: as §1
Rattus norvegicus [17] = assay: Biodistribution of the radiolabeled compound (2-5 uCi) in rat liver 65 mins after i.v. administration; format: ADME, organism-based; conditions: in vivo, iv; procedure, shortened: as §1
Rattus norvegicus [18] = assay: Biodistribution of the radiolabeled compound (2-5 uCi) in rat skin 2 mins after i.v. administration; format: ADME, organism-based, Zone of skin; conditions: in vivo, iv; procedure, shortened: as §1
Rattus norvegicus [19] = assay: Biodistribution of the radiolabeled compound (2-5 uCi) in rat brain 15 mins after i.v. administration; format: ADME, organism-based; conditions: in vivo, iv, 0.25 h; procedure, shortened: as §1
Rattus norvegicus [20] = assay: Biodistribution of the radiolabeled compound (2-5 uCi) in rat muscle 2 mins after i.v. administration; format: ADME, organism-based, Muscle tissue; conditions: in vivo, iv; procedure, shortened: as §1
Rattus norvegicus [21] = assay: Biodistribution of the radiolabeled compound (2-5 uCi) in rat brain 65 mins after i.v. administration; format: ADME, organism-based; conditions: in vivo, iv; procedure, shortened: as §1
Rattus norvegicus [22] = assay: Biodistribution of the radiolabeled compound (2-5 uCi) in rat skin 65 mins after i.v. administration; format: ADME, organism-based, Zone of skin; conditions: in vivo, iv; procedure, shortened: as §1
Rattus norvegicus [23] = assay: Biodistribution of the radiolabeled compound (2-5 uCi) in rat muscle 65 mins after i.v. administration; format: ADME, organism-based, Muscle tissue; conditions: in vivo, iv; procedure, shortened: as §1
Rattus norvegicus [24] = assay: Biodistribution of the radiolabeled compound (2-5 uCi) in rat heart 65 mins after i.v. administration; format: ADME, organism-based; conditions: in vivo, iv; procedure, shortened: as §1
Rattus norvegicus [25] = assay: Biodistribution of the radiolabeled compound (2-5 uCi) in rat kidney 65 mins after i.v. administration; format: ADME, organism-based; conditions: in vivo, iv; procedure, shortened: as §1
Rattus norvegicus [26] = assay: Biodistribution of the radiolabeled compound (2-5 uCi) in rat lung 15 mins after i.v. administration; format: ADME, organism-based; conditions: in vivo, iv, 0.25 h; procedure, shortened: as §1
Rattus norvegicus [27] = assay: Biodistribution of the radiolabeled compound (2-5 uCi) in rat blood 65 mins after i.v. administration; format: ADME, organism-based; conditions: in vivo, iv; procedure, shortened: as §1
Rattus norvegicus [28] = assay: Biodistribution of the radiolabeled compound (2-5 uCi) in rat spleen 15 mins after i.v. administration; format: ADME, organism-based; conditions: in vivo, iv, 0.25 h; procedure, shortened: as §1
Rattus norvegicus [29] = assay: Biodistribution of the radiolabeled compound (2-5 uCi) in rat skin 15 mins after i.v. administration; format: ADME, organism-based, Zone of skin; conditions: in vivo, iv, 0.25 h; procedure, shortened: as §1
Rattus norvegicus [30] = assay: Heart by blood ratio of the radiolabeled compound (2-5 uCi) in rat 2 mins after i.v. administration; conditions: in vivo, iv
[31] = Partition coefficient in buffer containing 0.1 M NaCl; format: ADME; conditions: octanol/water
Procedure, shortened: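 Octanol/buffer partition: the 99mTc complex was shaken with 3 g 1-octanol plus 3 g 50 mM phosphate pH 7.4 containing 0.1 M NaCl. Vortexing was 3 × 1 min at room temperature, followed by 5 min centrifugation. Weighed samples from both layers were gamma-counted. Ratio = octanol counts/g over aqueous counts/g.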

Rattus norvegicus [32] = assay: Biodistribution of the radiolabeled compound (2-5 uCi) in rat muscle 15 mins after i.v. administration; format: ADME, organism-based, Muscle tissue; conditions: in vivo, iv, 0.25 h; procedure, shortened: as §1

Row | Biodistribution (Rattus norvegicus [1]) [dose/organ %] | Biodistribution (Rattus norvegicus [2]) [dose/organ %] | Biodistribution (Rattus norvegicus [3]) [dose/organ %] | Biodistribution (Rattus norvegicus [4]) [dose/organ %] | Biodistribution (Rattus norvegicus [5]) [dose/organ %] | Biodistribution (Rattus norvegicus [6]) [dose/organ %] | Biodistribution (Rattus norvegicus [7]) [dose/organ %] | Partition coefficient [8] | heart/blood ratio (Rattus norvegicus [9]) | Biodistribution (Rattus norvegicus [10]) [dose/organ %] | Biodistribution (Rattus norvegicus [11]) [dose/organ %] | heart/blood ratio (Rattus norvegicus [12]) | Biodistribution (Rattus norvegicus [13]) [dose/organ %] | Biodistribution (Rattus norvegicus [14]) [dose/organ %] | Biodistribution (Rattus norvegicus [15]) [dose/organ %] | Biodistribution (Rattus norvegicus [16]) [dose/organ %] | Biodistribution (Rattus norvegicus [17]) [dose/organ %] | Biodistribution (Rattus norvegicus [18]) [dose/organ %] | Biodistribution (Rattus norvegicus [19]) [dose/organ %] | Biodistribution (Rattus norvegicus [20]) [dose/organ %] | Structure (SMILES) | also measured
1 | 0.23 | 1.14 | 0.22 | 0.42 | 27.48 | 15.9 | 3.57 | 11.5 | 3.33 | 25.92 | 0.38 | 4.8 | 0.56 | 0.04 | 19.37 | 0.41 | 15.23 | 7.45 | 0.01 | 9.08 | CC(C)(S)CN1CCCN(CC(C)(C)S)CC1 | Biodistribution (Rattus norvegicus [21]): 0.007 dose/organ %; Biodistribution (Rattus norvegicus [22]): 6.8 dose/organ %; Biodistribution (Rattus norvegicus [23]): 8.66 dose/organ %; Biodistribution (Rattus norvegicus [24]): 0.37 dose/organ %; Biodistribution (Rattus norvegicus [25]): 4.26 dose/organ %; Biodistribution (Rattus norvegicus [26]): 0.28 dose/organ %; Biodistribution (Rattus norvegicus [27]): 0.77 dose/organ %; Biodistribution (Rattus norvegicus [28]): 0.26 dose/organ %; Biodistribution (Rattus norvegicus [29]): 5.16 dose/organ %; heart/blood ratio (Rattus norvegicus [30]): 1.18; Partition coefficient [31]: 1.19; Biodistribution (Rattus norvegicus [32]): 6.98 dose/organ %
2 | 0.12 | 2 | 0.08 | 0.21 | 29.63 | 9.43 | 7.16 | 10.75 | 0.5 | 31.81 | 0.1 | 1 | 0.62 | 0.03 | 15.71 | 0.57 | 20.2 | 6.65 | 0.01 | 10.67 | CC(C)(S)CN1CCN(CC(C)(C)S)CC1 | Biodistribution (Rattus norvegicus [21]): 0.003 dose/organ %; Biodistribution (Rattus norvegicus [22]): 7.13 dose/organ %; Biodistribution (Rattus norvegicus [23]): 5.06 dose/organ %; Biodistribution (Rattus norvegicus [24]): 0.07 dose/organ %; Biodistribution (Rattus norvegicus [25]): 1.09 dose/organ %; Biodistribution (Rattus norvegicus [26]): 0.23 dose/organ %; Biodistribution (Rattus norvegicus [27]): 0.7 dose/organ %; Biodistribution (Rattus norvegicus [28]): 0.25 dose/organ %; Biodistribution (Rattus norvegicus [29]): 14.13 dose/organ %; heart/blood ratio (Rattus norvegicus [30]): 0.29; Partition coefficient [31]: 1.09; Biodistribution (Rattus norvegicus [32]): 10.12 dose/organ %
